Reference: PMC5689068 (ACS chemical neuroscience, 2016)
Like-named read-outs stand apart in the source and are kept apart here. Where a SMILES comes first, the peptide text is derived from it. [ ]: non-standard residue; d: D form. Oic = O=C(O)[C@@H]1C[C@@H]2CCCC[C@@H]2N1; dTic = O=C(O)[C@H]1Cc2ccccc2CN1; 2Thi = N[C@@H](Cc1cccs1)C(=O)O; Nle = CCCC[C@H](N)C(=O)O; Orn = NCCC[C@H](N)C(=O)O

Columns and labels:
[1] = target: BK receptors; experiment: Radioligand competition binding assay with [3H]BK in rat brain membranes; details: for log[IC50], BK receptors, [3H]BK / IC50: pH 6.8, rat brain membranes, 1 nM [3H]BK; for IC50: read-out: IC50, BK receptors, [3H]BK; for affinity at the BK receptors (in words): D-amino acid substitutions
[2] = In vitro stability in rat plasma; format: in vitro ADME; details: for half-life / remaining at 24 h, 10 mg/mL / remaining at 120 h, 10 mg/mL: rat; for half-life: plasma, t1/2 in rat plasma, 37 °C
[3] = target: BK receptors; details: competition assay using 1 nM [3H]DALKD, cited from earlier work
[4] = test system: SNL rats; experiment: Hypersensitivity tests in L5/L6 spinal nerve ligation; format: in vivo, rat; details: i.th.
Summary of the method: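 L5/L6 spinal nerve-ligated male Sprague-Dawley rats (250–300 g, nonfasted) with lumbar-level i.th. catheters received test compound or vehicle at 3 nmol/5 µL i.th. Tactile paw withdrawal thresholds were measured against baseline and post-SNL values with von Frey filaments (up-down method, Dixon analysis) every 20 min up to 120 min after injection. One-way ANOVA, significance at p ≤ 0.05.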

[5] = test system: naïve rats; experiment: von Frey filament and Infra-Red tests in naïve rats; format: in vivo, rat
Summary of the method: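 Nonfasted male Sprague-Dawley rats (250–300 g) carried i.th. catheters placed through the atlanto-occipital membrane to lumbar level under ketamine/xylazine (80/12 mg/kg i.p.). Naïve rats received Dyn A-(2–13) with or without test compound (3 nmol/5 µL i.th.). Tests were run every 20 min up to 120 min. Infrared paw withdrawal latency was calibrated to ~20 s on the uninjured paw; von Frey thresholds used the up-down/Dixon method. One-way ANOVA, p ≤ 0.05.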

[6] = In vitro stability in human plasma; format: in vitro ADME; details: human plasma; for Intact (%): after a 24 h incubation; for remaining at 24 h, 10 mg/mL: human
Summary of the method: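 Test compound stock (50 mg/mL in water) was diluted 5-fold into lithium-heparin human plasma and incubated at 37 °C. Samples were taken at 1, 2, 4, 6, 12 and 24 h, quenched with EtOH and centrifuged. Supernatant was run on C-18 RP-HPLC (10–90% acetonitrile, 40 min). t1/2 = 0.693/b, where b is the slope of ln(fraction parent remaining) versus time. Three independent experiments.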

[7] = calculated from a 5 day stability test
[8] = i.th. co-administration 3 nmol/5 μL with Dyn A-(2–13) 3 nmol

Compound | log[IC50], BK receptors, [3H]BK [1] | IC50 [1] [nM] | half-life ([2]; 24 h study) [h] | remaining at 24 h, 10 mg/mL ([2]; rat plasma) [%] | further results
CCCC[C@H](NC(=O)[C@@H](N)Cc1ccccc1)C(=O)N[C@@H](CCCNC(=N)N)C(=O)N[C@H](C(=O)N[C@@H](CCCNC(=N)N)C(=O)N1CCC[C@H]1C(=O)N[C@@H](CCCCN)C(=O)O)[C@@H](C)CC [compound 2, H-Phe-Nle-Arg-Ile-Arg-Pro-Lys-OH] | −6.79 ± 0.10 | 160 |  |  | 
CCCC[C@H](NC(=O)[C@H](CCCNC(=N)N)NC(=O)[C@H](CC(C)C)NC(=O)[C@@H](N)Cc1ccccc1)C(=O)N[C@@H](CCCNC(=N)N)C(=O)N1CCC[C@H]1C(=O)N[C@@H](CCCCN)C(=O)O [compound 3, H-Phe-Leu-Arg-Nle-Arg-Pro-Lys-OH] (H-FLR[Nle]RPK-OH) | −7.05 ± 0.09 |  |  |  | 
CCCC[C@H](NC(=O)[C@H](CCCNC(=N)N)NC(=O)[C@H](CCCC)NC(=O)[C@@H](N)Cc1ccccc1)C(=O)N[C@@H](CCCNC(=N)N)C(=O)N1CCC[C@H]1C(=O)N[C@@H](CCCNC(=N)N)C(=O)O [compound 4, H-Phe-Nle-Arg-Nle-Arg-Pro-Arg-OH] (H-F[Nle]R[Nle]RPR-OH) |  |  | 1.2 | 0 | log[IC50], BK receptors [3]: −7.06 ± 0.10; IC50 ([3]; read-out: IC50, BK receptors): 86 nM
CCCC[C@H](NC(=O)[C@H](Cc1ccccc1)NC(C)=O)C(=O)N[C@@H](CCCNC(=N)N)C(=O)N[C@@H](CCCC)C(=O)N[C@@H](CCCNC(=N)N)C(=O)N1CCC[C@H]1C(=O)N[C@@H](CCCNC(=N)N)C(=O)O [compound 5, Ac-Phe-Nle-Arg-Nle-Arg-Pro-Arg-OH] (Ac-F[Nle]R[Nle]RPR-OH) |  |  | 3.4 | 0 | 
CC[C@H](C)[C@H](NC(=O)[C@H](CCCN)NC(=O)[C@H](CC(C)C)NC(=O)[C@@H](N)Cc1ccccc1)C(=O)N[C@@H](CCCN)C(=O)N1CCC[C@H]1C(=O)N[C@@H](CCCN)C(=O)O [compound 6, H-Phe-Leu-Orn-Ile-Orn-Pro-Orn-OH] (H-FL[Orn]I[Orn]P[Orn]-OH) | −6.29 ± 0.12 | 510 |  |  | 
CC[C@H](C)[C@H](NC(=O)[C@H](CCCNC(=N)N)NC(=O)[C@H](CC(C)C)NC(=O)[C@@H](N)Cc1ccccc1)C(=O)N[C@@H](CCCNC(=N)N)C(=O)N1Cc2ccccc2C[C@@H]1C(=O)N[C@@H](CCCCN)C(=O)O [compound 8, H-Phe-Leu-Arg-Ile-Arg-D-Tic-Lys-OH] (H-FLRIR[dTic]K-OH) |  | > 10000 |  |  | 
CC[C@H](C)[C@H](NC(=O)[C@H](CCCNC(=N)N)NC(=O)[C@H](CC(C)C)NC(=O)[C@@H](N)Cc1ccccc1)C(=O)N[C@@H](CCCNC(=N)N)C(=O)N1[C@H](C(=O)N[C@@H](CCCCN)C(=O)O)C[C@@H]2CCCC[C@@H]21 [compound 10, H-Phe-Leu-Arg-Ile-Arg-Oic-Lys-OH] (H-FLRIR[Oic]K-OH) | −5.82 ± 0.10 | 1500 |  |  | 
CC[C@H](C)[C@H](NC(=O)[C@H](CCCNC(=N)N)NC(=O)[C@H](CC(C)C)NC(=O)[C@@H](N)Cc1ccccc1)C(=O)N[C@@H](CCCNC(=N)N)C(=O)N1CCC[C@H]1C(=O)N[C@H](CCCCN)C(=O)O [compound 11, H-Phe-Leu-Arg-Ile-Arg-Pro-D-Lys-OH] | −6.03 ± 0.14 | 830 |  | 0 | 
CC[C@H](C)[C@H](NC(=O)[C@H](CCCNC(=N)N)NC(=O)[C@H](CC(C)C)NC(=O)[C@@H](N)Cc1ccccc1)C(=O)N[C@@H](CCCNC(=N)N)C(=O)N1CCC[C@@H]1C(=O)N[C@@H](CCCCN)C(=O)O [compound 12, H-Phe-Leu-Arg-Ile-Arg-D-Pro-Lys-OH] |  | > 10000 |  |  | 
CC[C@H](C)[C@H](NC(=O)[C@H](CCCNC(=N)N)NC(=O)[C@H](CC(C)C)NC(=O)[C@@H](N)Cc1ccccc1)C(=O)N[C@H](CCCNC(=N)N)C(=O)N1CCC[C@H]1C(=O)N[C@@H](CCCCN)C(=O)O [compound 13, H-Phe-Leu-Arg-Ile-D-Arg-Pro-Lys-OH] | −5.23 ± 0.12 | 5900 |  |  | 
CC[C@@H](C)[C@@H](NC(=O)[C@H](CCCNC(=N)N)NC(=O)[C@H](CC(C)C)NC(=O)[C@@H](N)Cc1ccccc1)C(=O)N[C@@H](CCCNC(=N)N)C(=O)N1CCC[C@H]1C(=O)N[C@@H](CCCCN)C(=O)O [compound 14, H-Phe-Leu-Arg-D-Ile-Arg-Pro-Lys-OH] |  | > 10000 | 3.3 | 0 | 
CC[C@H](C)[C@H](NC(=O)[C@@H](CCCNC(=N)N)NC(=O)[C@H](CC(C)C)NC(=O)[C@@H](N)Cc1ccccc1)C(=O)N[C@@H](CCCNC(=N)N)C(=O)N1CCC[C@H]1C(=O)N[C@@H](CCCCN)C(=O)O [compound 15, H-Phe-Leu-D-Arg-Ile-Arg-Pro-Lys-OH] | −6.51 ± 0.19 | 310 | 31 | 62 ± 25 | 
CC[C@H](C)[C@H](NC(=O)[C@H](CCCNC(=N)N)NC(=O)[C@@H](CC(C)C)NC(=O)[C@@H](N)Cc1ccccc1)C(=O)N[C@@H](CCCNC(=N)N)C(=O)N1CCC[C@H]1C(=O)N[C@@H](CCCCN)C(=O)O [compound 16, H-Phe-D-Leu-Arg-Ile-Arg-Pro-Lys-OH] | −6.90 ± 0.23 | 130 |  | 99 ± 9 | increase in stability in plasma compared to that of 1 [2]: 229 fold; Intact (%) ([2]; rat plasma, after a 24 h incubation): more than 95%; half-life [2, 7]: 160 h; remaining at 120 h, 10 mg/mL ([2]; rat plasma): 66%; nerve injury-related tactile hypersensitivity [4]: modulated; Dyn A-(2–13)-induced tactile hypersensitivity (von Frey filament test) [5, 8]: blocked; Dyn A-(2–13)-induced thermal hypersensitivity (Infra-Red test) [5, 8]: blocked; time of maximal paw withdrawal threshold and latency after injection ([5]; i.th., 3 nmol/5 μL): 40 min; Intact (%) [6]: more than 95%; remaining at 24 h, 10 mg/mL [6]: 99 ± 10%
CC[C@H](C)[C@H](NC(=O)[C@H](CCCNC(=N)N)NC(=O)[C@H](CC(C)C)NC(=O)[C@H](N)Cc1ccccc1)C(=O)N[C@@H](CCCNC(=N)N)C(=O)N1CCC[C@H]1C(=O)N[C@@H](CCCCN)C(=O)O [compound 17, H-D-Phe-Leu-Arg-Ile-Arg-Pro-Lys-OH] | −6.60 ± 0.14 | 250 | 19 | 44 ± 12 | 
CC[C@H](C)[C@H](NC(=O)[C@@H](CCCNC(=N)N)NC(=O)[C@H](CC(C)C)NC(=O)[C@H](N)Cc1ccccc1)C(=O)N[C@@H](CCCNC(=N)N)C(=O)N1CCC[C@H]1C(=O)N[C@@H](CCCCN)C(=O)O [compound 18, H-D-Phe-Leu-D-Arg-Ile-Arg-Pro-Lys-OH] |  | > 10000 |  |  | affinity at the BK receptors (in words) [1]: completely abolished affinity
CC[C@H](C)[C@H](NC(=O)[C@H](CCCNC(=N)N)NC(=O)[C@@H](CC(C)C)NC(=O)[C@H](N)Cc1ccccc1)C(=O)N[C@@H](CCCNC(=N)N)C(=O)N1CCC[C@H]1C(=O)N[C@@H](CCCCN)C(=O)O [compound 19, H-D-Phe-D-Leu-Arg-Ile-Arg-Pro-Lys-OH] |  | > 10000 |  |  | affinity at the BK receptors (in words) [1]: completely abolished affinity
CC[C@H](C)[C@H](NC(=O)[C@H](CCCNC(=N)N)NC(=O)[C@H](CC(C)C)NC(=O)[C@H](Cc1ccccc1)NC)C(=O)N[C@@H](CCCNC(=N)N)C(=O)N1CCC[C@H]1C(=O)N[C@@H](CCCCN)C(=O)O [compound 20, H-NMePhe-Leu-Arg-Ile-Arg-Pro-Lys-OH] | −6.06 ± 0.14 | 870 | 15 | 31 ± 11 | 
CC[C@H](C)[C@H](NC(=O)[C@H](CCCNC(=N)N)NC(=O)[C@H](CC(C)C)N(C)C(=O)[C@@H](N)Cc1ccccc1)C(=O)N[C@@H](CCCNC(=N)N)C(=O)N1CCC[C@H]1C(=O)N[C@@H](CCCCN)C(=O)O [compound 21, H-Phe-NMeLeu-Arg-Ile-Arg-Pro-Lys-OH] |  |  | > 4000 | 100 ± 16 | half-life [2, 7]: 65 h; remaining at 120 h, 10 mg/mL ([2]; rat plasma): 31%; Intact (%) [6]: more than 95%; remaining at 24 h, 10 mg/mL [6]: 96 ± 5%
Dyn A-(2–13) [reference compound] |  |  |  |  | paw withdrawal latency (Infra-Red test) ([5]; i.th. injection 3 nmol, alone): reduced; paw withdrawal threshold (von Frey filament test) ([5]; i.th. injection 3 nmol, alone): reduced
H-FLRIR[2Thi]K-OH [compound 9] | −5.99 ± 0.20 | 1000 |  |  | 
